The record followed here is ChEMBL document CHEMBL1123396, “Glycine antagonists. Synthesis, structure, and biological effects of some bicyclic 5-isoxazolol zwitterions” (J Med Chem, 1986).

Where only a bound is given, the exact number is not on record here.

The target of data set [1] is GABA-A receptor; anion channel. The experiment in a line: In vitro inhibition of [3H]GABA binding to Gamma-aminobutyric acid receptor from rat brain synaptic membranes. In kind it is cell membranes, Membrane. The essentials:
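Rat brain synaptic membranes (0.8–1.2 mg protein) incubated in triplicate in 50 mM Tris-citrate pH 7.1 with 5 nM [3H]GABA and various test concentrations, 15 min at 2 °C. Centrifugation at 48000g for 10 min, pellets rinsed twice with cold water, scintillation counting. Nonspecific binding (1 mM GABA) subtracted. IC50 by log-probit analysis of inhibition at at least four concentrations.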

Data set [2] addresses GABA transporter (Rattus norvegicus, UniProt P31647+P23978+P31646+P48056). The experiment in a line: In vitro inhibition of rat neuronal (synaptosomal) GABA uptake. The data set is classed as protein assay. A digest of the protocol: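 Crude rat whole-brain synaptosomes (homogenized in 0.32 M sucrose, 600g and 25000g spins at 4 °C) suspended in oxygenated phosphate medium. Preincubated 10 min at 25 °C with inhibitor, then [3H]GABA added to 50 nM final and incubated 10 min more. Rapid glass-fiber filtration, ice-cold buffer wash, scintillation counting.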

Data set [3] is described as follows: pKa value of the compound. The data set is classed as physicochemical. A digest of the protocol: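 Potentiometric titration with 0.1 N NaOH to pH ca. 10, ionic strength held constant with 0.15 M KCl.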

One may read the IC50 as the concentration needed to halve the response being measured. Higher therefore signals weaker potency. `Oc1noc2c1CNCC2` gave an IC50 in data set [1] of 72 µM.

The term pKa denotes the pH at which an ionisable group is half protonated. With `Oc1onc2c1CCNCC2`, the concentration for half-maximal inhibition (IC50) in data set [2] is > 300 µM; in data set [1], 15 µM. The same compound came in with a pKa in data set [3] of 3.3.

With `Oc1onc2c1CNCCC2`, the IC50 in data set [2] is > 300 µM; in data set [1], > 100 µM. The pKa in data set [3] came out at 2.6.

As for `NCCC(N)C(=O)O` (stereo unspecified), the pKa in data set [3] stood at 4. Also, the IC50 in data set [1] came to 0.033 µM.

As to `Oc1onc2c1CNCC2`, the IC50 was found to be 130 µM in data set [2] and 100 µM in data set [1]. In data set [3], this compound yielded a pKa of 3.

For `Oc1noc2c1CCNCC2`, in data set [2], the IC50 was > 300 µM.

Take `Oc1onc2c1CCCNC2`: the IC50 is > 300 µM in data set [2] and > 100 µM in data set [1]. The pKa in data set [3] worked out at 2.5.
